Shown are actives, neighbours in structure and some others; about 2.7% of the full set was active somewhere.
SIRT5 block: inhibitors of human sirtuin-5 desuccinylase. Q9NXA8. Purified SirT5, succinyl-peptide AMC, trypsin-coupled fluorescence. inhibition, % at 15 µM. 1.1% of 330,000 active. AID 652115; in the data active = inhibition above about 15%; inconclusive = no clear call, values can overlap the other calls
AF4-AF9 inh: blocks AF4 peptide binding to human AF9; AlphaScreen, biotin-AF4 peptide binding to FLAG-AF9; inhibition, % at 10 µM; 0.47% of 350,000 active;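 active = every replicate reaching a set inhibition limit, whatever the replicate mean, cut at about 25% in these data; inconclusive = mean inhibition reaches that limit but some replicates miss it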;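 also: 0% = plate neutral control median and 100% = total signal loss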
Target sequence (P42568 whole entry, looked up): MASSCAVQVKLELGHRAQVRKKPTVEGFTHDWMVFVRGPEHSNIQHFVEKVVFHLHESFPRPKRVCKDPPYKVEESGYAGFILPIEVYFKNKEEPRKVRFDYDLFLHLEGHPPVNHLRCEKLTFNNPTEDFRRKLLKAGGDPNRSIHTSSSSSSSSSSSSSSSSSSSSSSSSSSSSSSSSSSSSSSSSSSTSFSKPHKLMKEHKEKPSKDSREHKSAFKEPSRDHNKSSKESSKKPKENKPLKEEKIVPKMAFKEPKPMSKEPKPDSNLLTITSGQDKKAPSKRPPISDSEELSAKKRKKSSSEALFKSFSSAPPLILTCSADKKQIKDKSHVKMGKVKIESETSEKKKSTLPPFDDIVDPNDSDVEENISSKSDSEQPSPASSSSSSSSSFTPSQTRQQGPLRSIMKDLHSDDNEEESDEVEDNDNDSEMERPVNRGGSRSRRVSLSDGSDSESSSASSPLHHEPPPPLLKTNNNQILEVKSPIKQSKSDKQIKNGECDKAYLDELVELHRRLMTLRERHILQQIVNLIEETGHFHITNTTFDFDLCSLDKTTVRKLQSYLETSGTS
S100A4 inh HTS: inhibitors of human S100A4 binding to myosin IIA peptide; S100A4/TAMRA-MyoIIA peptide fluorescence polarization; inhibition, % at 10.7 µM; 0.14% of 360,000 active; P26447;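 active = mean inhibition of at least 70% across replicates, with every replicate also reaching that level; inconclusive = mean inhibition reaches 70% but some replicates fall short; inactive = mean inhibition below 70%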
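Test system: S100A4 monomer protein. Medium: HEPES buffer with Ca2+, pH 7.2. Reagent: fluorescent myosin IIA peptide, 5 nM. Compound dosing: single-point compound testing. Timing: 5 min between mix addition and reading. Benchmarks: DMSO neutral and TFP positive wells.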
CaV13 FRET inh: Disruptors of the CACNA1D IQ motif to Ca2+-dependent inactivation inhibitor domain association, primary screening, Förster resonance energy transfer in intact living …; HEK cells, CFP/YFP FRET ICDI-IQ, plate reader, 10 min; percent FRET-ratio fall versus neutral wells; inhibition, % at 12.3 µM; 0.098% of 340,000 active;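 active = mean replicate inhibition of at least 30% and at least 1% of replicates passing that level; inconclusive = only one of the two criteria is met; inactive = neither criterion is met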;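 also: 0% = median of the neutral control wells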
DENV2 CPE rescue: protects cells from dengue virus 2 cytopathic effect; DENV2-infected cells, cytopathic effect rescue, plate reader; CPE inhibition, % at 9.99 µM; 1.7% of 350,000 active; in the data active = CPE inhibition above about 20%, passing the limit was not always enough; inconclusive = no clear call, values can overlap the other calls; tested in BHK-21 cells;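 also: 0% = median of neutral control wells and 100% = median of positive control wells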
The depositor's hits bear a star; ? = inconclusive; . = not tested or not shown; ! = not confirmed by another sample.

SMILES	SIRT5 block	AF4-AF9 inh	S100A4 inh HTS	CaV13 FRET inh	DENV2 CPE rescue
C[C@H]1CN([C@@H](C)CO)C(=O)c2cc(NS(=O)(=O)c3ccccc3)ccc2O[C@H]1CN(C)CC1CCCCC1	15	-3	-8	.	0
COc1ccc(C2=Nn3c(nnc3-c3ccccc3OC)SC2)cc1OCC1CC1	.	3	7	-5	25*
C=CCn1c(O)c(/C=C2\C=NN=C2c2ccccc2)sc1=S	18*	-3	-3	-2	2
C[C@H](CO)N1C[C@H](C)[C@@H](CN(C)C)Oc2ccc(NS(=O)(=O)c3cn(C)cn3)cc2C1=O	7	-1	-1	.	-5
CO[C@@H]1CN(C)C(=O)c2cc(NS(C)(=O)=O)ccc2OC[C@H](C)N(CC2CCCCC2)C[C@H]1C	0	0	1	.	3
COc1ccc(C#Cc2ccc([C@H]3[C@H](CO)N4C(=O)CN(C(=O)c5cccnc5)C[C@@H]34)cc2)cc1	37*	-3	-6	.	3
Cc1cccc(NC(=O)c2cccc(S(=O)(=O)N(C)C3CCCCC3)c2)n1	14	11	0	-12	21*
CN1C[C@@H]2[C@@H]3C(=O)N(Cc4ccccc4)C(=O)[C@@H]3[C@](C)(C1=O)N2C(=O)c1ccc(C(C)(C)C)cc1	-9	-1	-10	-10	54*
COc1ccc(S(=O)(=O)N(C)C[C@@H]2OCCCC[C@H](C)Oc3ccc(NS(=O)(=O)c4ccc(F)cc4)cc3C(=O)N([C@@H](C)CO)C[C@@H]2C)cc1	20*	0	-8	.	?
c1cc(-c2ccc(C3[C@H]4CNC[C@@H]3N4CC3CCCC3)cc2)ccn1 (some centres not stated)	1	42*	8	.	-1
O=C(C[C@H]1C=C[C@@H](NS(=O)(=O)c2ccccc2)[C@@H](CO)O1)NCc1ccccc1F	-3	-5	-3	.	-8
CC(C)CC#Cc1ccc2c(c1)O[C@@H](CN(C)C(=O)c1cnccn1)[C@@H](C)CN([C@@H](C)CO)S2(=O)=O	-3	2	4	.	36*
CN(C)c1ccc2c(c1)[C@@H]1C[C@H](CC(=O)NCc3ccccc3)O[C@@H](CO)[C@@H]1O2	8	1	-4	.	21*
Cc1noc(C)c1NC(=O)Nc1ccc2c(c1)C(=O)N(C)[C@@H]1CC[C@H](CC(=O)NCc3ccc(Cl)cc3)O[C@H]1CO2	-2	-3	-2	.	15
CCN(C[C@H]1[C@@H](c2ccccc2)[C@H](CO)N1CC1CC1)C(=O)c1ccccn1	0	-2	43	.	25*
CCS(=O)(=O)N1CCC2(CC1)CN(S(=O)(=O)c1ccccc1)[C@@H](CO)c1c2c2ccc(OC)cc2n1C	.	-3	4	.	0
O=C(C[C@@H]1C[C@@H]2c3cc(NC(=O)NC4CCCCC4)ccc3O[C@@H]2[C@H](CO)O1)NCCc1ccccc1	26*	-5	1	.	-11
COCCCNC(=O)C[C@H]1C[C@@]2(C(=O)OC)C(=C[C@H](C3CCCC3)O[C@@H]2C)N(Cc2ccccc2)C1=O	.	-4	1	-11	?
Cc1ccc(CN2CC(=O)N3[C@@H](CO)[C@@H](c4ccc(Br)cc4)[C@@H]3C2)cc1	-1	3	6	.	2
O=C(NCC(c1ccco1)N1CCc2ccccc21)c1ccccc1Cl (configuration not stated)	0	8	4	-6	-4
O=C(C[C@H]1CC[C@H]2[C@@H](COC[C@H](O)CN2S(=O)(=O)c2ccccc2)O1)N1CCOCC1	0	-12	3	.	-3
C[C@H]1CCCCO[C@H](CN(C)C(=O)Nc2ccc(F)cc2)[C@@H](C)CN([C@@H](C)CO)C(=O)c2cc(NS(=O)(=O)c3cccs3)ccc2O1	8	-13	-5	.	27*
C[C@@H]1CN([C@@H](C)CO)C(=O)c2c(c3ccccc3n2C)-c2ccccc2CO[C@@H]1CN(C)Cc1ccc(-c2ccccc2)cc1	17*	2	5	.	8
CN(C)C(=O)C[C@H]1CC[C@@H](NS(=O)(=O)c2ccccc2)[C@@H](CO)O1	1	-14	-94	.	0
CCCNC(=O)N1CC2(CCN(C(=O)CC3CC3)CC2)c2c(n(C)c3cc(OC)ccc23)[C@@H]1CO	-3	-1	17	.	5
SMILES	SIRT5 block	AF4-AF9 inh	S100A4 inh HTS	CaV13 FRET inh	DENV2 CPE rescue
CC1CCCC(NC(=O)COC(=O)c2cc3ccccc3oc2=O)C1C (configuration not stated)	1	0	-5	-5	7
CCCCOCCCNC(=O)C[C@@H]1C[C@@]2(C(=O)OC)CC(C)(C)CC=C2N(Cc2ccc3c(c2)OCO3)C1=O	7	3	2	-8	28*
COc1ccc(NC(=S)Nc2cccc(Cl)c2)cc1OC	112*	3	4	-7	0
C[C@@H]1CN([C@@H](C)CO)C(=O)c2cc(NC(=O)c3ccncc3)ccc2O[C@H]1CN(C)Cc1ccc(Oc2ccccc2)cc1	16*	0	-10	.	-5
C[C@@H]1CCCCO[C@@H](CN(C)C(=O)NC2CCCCC2)[C@@H](C)CN([C@@H](C)CO)C(=O)c2cc(N(C)C)ccc2O1	-1	1	1	.	-4
COC(=O)c1cc2c(c3c4cc(F)ccc4n(S(=O)(=O)c4ccc(C)cc4)c13)C(=O)N(Cc1ccccc1)C2	.	0	12	-9	-4
C[C@@H]1CN([C@@H](C)CO)C(=O)c2cccc(NS(=O)(=O)c3cn(C)cn3)c2O[C@@H]1CN(C)S(=O)(=O)c1cn(C)cn1	0	-1	-2	.	27*
C[C@@H]1CCCCO[C@H](CN(C)Cc2ccc(Cl)c(Cl)c2)[C@@H](C)CN([C@H](C)CO)C(=O)c2cc(NS(=O)(=O)c3ccccc3)ccc2O1	0	0	-3	.	32*
Cc1ccc(-n2nc3c(=O)n(CC(=O)NCc4cccs4)nc(C)c3c2C)cc1	0	-1	4	-2	54*
CC(CNC(=O)[C@H]1O[C@@H](n2cnc3c(=O)[nH]c(N)nc32)[C@H](O)[C@@H]1O)c1ccccc1 (some centres not stated)	0	.	-3	-4	68*
C#CCNc1cccc2c1S(=O)(=O)N[C@H](C)CO2	-1	0	2	-5	4
C[C@@H]1CCCCO[C@@H](CN(C)C(=O)Nc2ccccc2)[C@H](C)CN([C@H](C)CO)C(=O)c2cc(NC(=O)C3CCCCC3)ccc2O1	3	0	9	.	-2
CCOC(=O)CNC(=O)C12CC3CC(CC(C3)C1)C2	16*	-1	0	-3	-3
O=C(Cn1cnc2ccccc2c1=O)Nc1ccc(S(=O)(=O)N2CCOCC2)cc1	-1	-2	4	-2	6
COCCNC(=O)[C@H]1[C@H](CO)[C@H]2Cn3c(ccc(-c4ccccc4)c3=O)[C@@H]1N2C	-5	0	-13	.	-7
COc1cccc(S(=O)(=O)Nc2ccc3c(c2)C(=O)N(C)C[C@H](OC)[C@H](C)CN[C@@H](C)CO3)c1	-6	-1	4	-16	20*!
Cc1ccc(S(=O)(=O)NCC[C@H]2CC[C@@H](NC(=O)c3ccccn3)[C@H](CO)O2)cc1	-2	1	5	.	-11

Source: PubChem
